High-throughput results: PubChem, Broad Institute
Xi reactivation – activators of inactive X chromosome reactivation, primary screen, imaging, XiGFP fibroblasts, GFP high-content imaging, set 2 | XiGFP mouse fibroblasts, % GFP-positive cells imaging, 3 d; cells co-treated with 5-aza-dC sensitizer; scaled so ellipticine positive control = 100% | activation, % at 7.58 µM | actives 0.055% (n = 360,000) | AID 743238, 2013;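 active = mean normalized replicate activation at least 10% and every replicate at or above 10%; inconclusive = only one of the two criteria met; inactive = mean below 10% and not all replicates reach 10%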
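material = 68-5-11 XiGFP fibroblast line | medium = DMEM plus 5-aza-dC sensitizer | schedule = 3 days compound exposure | benchmarks = positive control ellipticine, 6 µM final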
E-selectin induc – E-selectin induction in HUVECs, primary screen, imaging, HUVEC, immunofluorescence imaging, single point; P16581; normalized: neutral wells 0, TNF-alpha wells 100; activation, % at 7.58 µM; actives 0.37% (n = 260,000); AID 686992, 2013;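 active = mean E-selectin-positive cell signal at least 10% of the positive control, reached in at least 60% of replicates, without over 20% cell loss; inconclusive = no rule given, readout overlaps actives, possibly toxicity-flagged; inactive = the rest, including those meeting only one limit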
Target sequence (P16581 whole entry, looked up): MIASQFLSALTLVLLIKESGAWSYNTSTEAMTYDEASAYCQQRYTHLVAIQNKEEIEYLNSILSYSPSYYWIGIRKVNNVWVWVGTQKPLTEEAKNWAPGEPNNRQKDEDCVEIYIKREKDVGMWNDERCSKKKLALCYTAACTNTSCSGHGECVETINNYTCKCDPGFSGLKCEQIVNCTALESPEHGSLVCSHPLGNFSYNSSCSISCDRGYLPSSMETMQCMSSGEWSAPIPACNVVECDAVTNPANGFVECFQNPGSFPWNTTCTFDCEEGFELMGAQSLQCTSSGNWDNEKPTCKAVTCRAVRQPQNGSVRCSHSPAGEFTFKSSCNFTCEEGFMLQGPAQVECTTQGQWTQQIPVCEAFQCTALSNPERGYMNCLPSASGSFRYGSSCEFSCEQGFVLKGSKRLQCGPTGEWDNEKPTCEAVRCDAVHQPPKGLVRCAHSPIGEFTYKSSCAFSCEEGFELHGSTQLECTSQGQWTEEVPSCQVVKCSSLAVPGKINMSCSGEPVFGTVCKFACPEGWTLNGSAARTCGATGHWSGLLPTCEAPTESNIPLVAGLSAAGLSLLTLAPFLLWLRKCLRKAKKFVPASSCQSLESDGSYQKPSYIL
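Assay system: HUVEC primary endothelial cells. Input: 3,000 HUVEC seeded per well. Doses: one compound dose added by pin transfer. Read-out basis: % PE-positive cells. Benchmarks: TNF-alpha high, DMSO low. Detection: immunofluorescence imaging. Buffer or medium: EGM-2, gelatin.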
DENV2 CPE rescue – inhibitors of DENV2 cytopathic effect, primary screen, cell-based, plate reader, single concentration; DENV2-infected cells, cytopathic effect rescue; CPE inhibition, % at 9.99 µM; actives 1.7% (n = 350,000); in the data active = CPE inhibition above about 20%, passing the limit was not always enough; inconclusive = no clear call, values can overlap the other calls; tested in BHK-21 cells
FGF22 binding – binders of human FGF22 protein, primary screen, FGF22 synaptogenesis inhibitor project, biophysical, thermal shift, single point; recombinant FGF22 thermal shift, SYPRO orange fluorescence; percent of sucrose octasulfate shift, DMSO zero; activity (Tm shift, normalised), % at 9.99 µM; actives 1.5% (n = 340,000); AID 651658, 2012;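 active = mean Tm shift, scaled 0 neutral to 100 positive control, at about 1.3% or above, every replicate too, limit read from the data; inconclusive = no clear call, values can overlap the other calls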
Target sequence (Q9HCT0 whole entry, looked up): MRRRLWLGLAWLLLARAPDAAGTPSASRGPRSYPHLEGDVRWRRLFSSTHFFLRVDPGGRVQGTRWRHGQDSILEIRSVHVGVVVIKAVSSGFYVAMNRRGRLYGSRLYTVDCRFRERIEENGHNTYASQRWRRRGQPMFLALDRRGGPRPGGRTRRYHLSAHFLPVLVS
C2C12 statin – suppressors of statin myotoxicity in C2C12 myotubes, primary screen, cell-based, single point, plate reader. C2C12 myotubes + simvastatin, ATP luminescence, 48 h; scaled: DMSO 0, geranylgeraniol control 100. rescue of ATP level, % at 7.49 µM. actives 0.78% (n = 330,000). AID 602340, 2012;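 active = mean ATP rescue above about 67%, or every replicate alone reaching that limit, limit read from the data, passing the limit was not always enough; inconclusive = no clear call, values can overlap the other calls; inactive = mean under the limit and some replicate under it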;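 also: myotubes were challenged with 10 µM simvastatin during compound exposure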
PglD inh – C. jejuni PglD acetyltransferase inhibitors, primary screen, biochemical, DTNB colorimetric, single point; AID 602405, 2012; inhibition, % at 12.5 µM; actives 0.098% (n = 360,000); UDP-N-acetylbacillosamine N-acetyltransferase PglD (Campylobacter jejuni); purified PglD enzyme, DTNB colorimetric CoA detection; in the data active = inhibition above about 16%, passing the limit was not always enough; inconclusive = no clear call, values can overlap the other calls
Of the large screens only hits and unclear results are named; the others gave an inactive call. Rows were chosen to be rich in hits. Some 3.3% of all compounds tested hit in one or more screens of this group.

COCCNC(=O)C(C)Oc1ccccc1 (configuration not stated)	FGF22 binding 43
Cc1ccc(-c2cnc3c(c2)C(=O)N([C@@H](C)CO)C[C@@H](C)[C@@H](CN(C)Cc2ccccc2C(=O)O)O3)cc1	none (no result: E-selectin induc)
O=C(NC(=S)NCCCN1CCOCC1)c1ccc([N+](=O)[O-])cc1	FGF22 binding 43 (no result: E-selectin induc, C2C12 statin, PglD inh)
O=C(C[C@H]1CC[C@H]2[C@@H](COC[C@H](O)CN2C(=O)c2cccnc2)O1)NCc1ccc(-c2ccccc2)cc1	DENV2 CPE rescue 22
C[C@@H]1CN([C@@H](C)CO)C(=O)c2cc(-c3cccc(F)c3)cnc2O[C@H]1CN(C)C(=O)C1CC1	none (no result: DENV2 CPE rescue, FGF22 binding, PglD inh)
CO[C@H]1CN(C)C(=O)c2cc(NC(=O)Nc3ccc(Cl)cc3)ccc2OC[C@H](C)NC[C@H]1C	E-selectin induc 66 (no result: DENV2 CPE rescue, FGF22 binding)
CCN=C1S/C(=C\c2cn(C(C)=O)nc2-c2ccccc2)C(=O)N1CC	none (no result: Xi reactivation, E-selectin induc, DENV2 CPE rescue, FGF22 binding, C2C12 statin)
CC(=O)c1ccc(N2CCN(C(=O)Cn3cnc(S(=O)(=O)N4CCCCC4)c3)CC2)cc1	C2C12 statin 98.4 (no result: E-selectin induc)
COc1ccc(S(=O)(=O)N(C)C[C@H]2Oc3ccc(NC(=O)Nc4ccc5c(c4)OCO5)cc3CC(=O)N([C@@H](C)CO)C[C@@H]2C)cc1	DENV2 CPE rescue 96.8
c1ccc(-c2ccccc2OCc2nnc3n2CCC3)cc1	FGF22 binding 43 (no result: E-selectin induc, C2C12 statin, PglD inh)
S=C1NCCN1CC1CCN(CC2CCCC2)CC1	none
COc1ccc2c3c(n(C)c2c1)[C@H](CO)N(C(=O)CN(C)C)CC31CCN(C(=O)C2CCC2)CC1	none (no result: C2C12 statin, PglD inh)
C[C@H](CO)N1C[C@H](C)[C@@H](CN(C)Cc2ccc(-c3ccccc3)cc2)Oc2ccc(NC(=O)CCCCCC(=O)Nc3ccccc3N)cc2CC1=O	C2C12 statin 88
COc1ccccc1C#Cc1ccc([C@H]2[C@@H](CO)N3CCCCN(C(=O)C4CC4)C[C@H]23)cc1	none (no result: Xi reactivation, E-selectin induc, C2C12 statin)
Cc1cc(NC2CCCCC2)nc2ccccc12	none (no result: C2C12 statin, PglD inh)
CCCCNC(=O)C1(C)CCCCCN1Cc1cc2ccccc2o1 (configuration not stated)	C2C12 statin 77
O=c1c2ccccc2nc(SCc2ccc(F)cc2Cl)n1CCCN1CCOCC1	none (no result: PglD inh)
O=C(NC[C@H]1N[C@H](CO)[C@@H]1c1ccc(C2=CCCCC2)cc1)c1ccc(F)cc1	DENV2 CPE rescue 44
COc1ccc(C2CCc3cc4c(cc3C2=NO)OCO4)cc1OC (configuration not stated)	FGF22 binding 42.9
C[C@@H]1CN([C@H](C)CO)C(=O)c2cc(NS(=O)(=O)c3cn(C)cn3)ccc2O[C@@H](C)CCCCO[C@H]1CN(C)CC1CCCCC1	none
COCC(=O)N(C)C[C@@H]1Oc2ncc(-c3cccc(OC)c3)cc2C(=O)N([C@@H](C)CO)C[C@@H]1C	none
CCc1ccc(C(=O)NNC(=S)Nc2ccc(S(N)(=O)=O)cc2)s1	FGF22 binding 1.8 (no result: E-selectin induc, C2C12 statin, PglD inh)
C[C@@H]1CN([C@@H](C)CO)C(=O)c2cc(-c3cccnc3)cnc2O[C@@H]1CN(C)C(=O)C1CCC1	none
O=C1/C(=C/c2ccccc2[N+](=O)[O-])COc2ccccc21	C2C12 statin 169
OC[C@@H]1[C@H](c2ccc(C3=CCCC3)cc2)[C@H]2CN(CCC(F)(F)F)CCCCN12	none (no result: Xi reactivation, E-selectin induc, C2C12 statin)
C[C@H](CO)N1C[C@H](C)[C@@H](CN(C)C(=O)Nc2ccc3c(c2)OCO3)Oc2ccc(NC(=O)Nc3ccc(F)cc3)cc2CC1=O	DENV2 CPE rescue 23.3
C[C@H]1CN([C@@H](C)CO)C(=O)c2cccc(NC(=O)C3CCOCC3)c2O[C@@H]1CN(C)Cc1ccncc1	none
COCCNC(=O)C[C@H]1CC[C@@H]2[C@@H](COc3ccc(NC(=O)c4cnccn4)cc3C(=O)N2C)O1	none
C[C@@H]1CN([C@H](C)CO)C(=O)CCCn2cc(nn2)CO[C@@H]1CN(C)C(=O)OCc1ccccc1	none (no result: DENV2 CPE rescue, FGF22 binding, PglD inh)
C[C@@H]1CN([C@@H](C)CO)C(=O)Cc2cc(NC(=O)Cc3cn(C)c4ccccc34)ccc2O[C@H]1CN(C)Cc1ccccc1	none
Cc1ncccc1C(=O)N1CCCC(C(=O)c2ccc3c4c(cccc24)CC3)C1 (configuration not stated)	FGF22 binding 43 (no result: E-selectin induc, C2C12 statin, PglD inh)
C[C@H](CO)N1C[C@H](C)[C@@H](CN(C)S(C)(=O)=O)OCCCC[C@H](C)Oc2ccc(NS(=O)(=O)c3ccc(Cl)cc3)cc2C1=O	none
O=C(c1cccc(Cl)c1)c1nn(-c2ccccc2)c(=O)cc1C(F)(F)F	C2C12 statin 105.3 (no result: Xi reactivation, E-selectin induc, DENV2 CPE rescue, FGF22 binding)
COc1ccc(-c2ccc([C@H]3[C@@H](CO)N4CCCCN(CC5CCOCC5)C[C@@H]34)cc2)cc1	DENV2 CPE rescue 24
COc1ccc(C(=O)NC(=S)NNC(=O)c2ccc(NC(C)=O)cc2)cc1Br	FGF22 binding 43.0 (no result: E-selectin induc, PglD inh)
COCCNC(=O)[C@H]1[C@H](CO)[C@H]2Cn3c(ccc(C4=CCCCC4)c3=O)[C@@H]1N2C(=O)C1CCCC1	none (no result: FGF22 binding, C2C12 statin, PglD inh)
C[C@H](CO)N1C[C@H](C)[C@H](CN(C)Cc2ccc(C(=O)Nc3ccccc3N)cc2)Oc2ccc(NC(=O)Cc3ccccc3)cc2CC1=O	DENV2 CPE rescue 32 (no result: C2C12 statin, PglD inh)
C[C@H](CO)N1C[C@H](C)[C@H](CN(C)Cc2ccc(Cl)c(Cl)c2)Oc2ccc(NC(=O)CCCCCC(=O)Nc3ccccc3N)cc2CC1=O	C2C12 statin 139
CO[C@@H]1CN(C)C(=O)c2cc(NC(=O)c3nc4ccccc4s3)ccc2OC[C@H](C)NC[C@H]1C	DENV2 CPE rescue 24
C[C@@H]1CN([C@H](C)CO)C(=O)Cc2cc(NC(=O)CCC(F)(F)F)ccc2O[C@@H]1CN(C)Cc1ccc(C(=O)Nc2ccccc2N)cc1	DENV2 CPE rescue 38 (no result: E-selectin induc)
CN(C)S(=O)(=O)c1ccc(C(=O)NCc2ccco2)cc1	FGF22 binding 43.9 (no result: PglD inh)
CC12CN3CC(C)(CN(C1)C3c1ccc([N+](=O)[O-])o1)C2=O (configuration not stated)	FGF22 binding 44 (no result: E-selectin induc, C2C12 statin, PglD inh)
C[C@@H]1CN([C@H](C)CO)C(=O)c2cccc(NC(=O)c3ccc(-c4nccs4)cc3)c2O[C@H]1CN(C)Cc1ccc(C(F)(F)F)cc1	none (no result: DENV2 CPE rescue, FGF22 binding)
COc1cc(C(=O)Nc2cccc(-c3nc4ccccc4o3)c2C)cc(OC)c1OC	C2C12 statin 97.5 (no result: Xi reactivation, E-selectin induc, DENV2 CPE rescue, FGF22 binding, PglD inh)
CO[C@H]1CN(C)C(=O)c2ccc(NC(=O)Nc3cccc(F)c3)cc2OC[C@@H](C)N(C(=O)C2CC2)C[C@@H]1C	none (no result: DENV2 CPE rescue, FGF22 binding, PglD inh)
COC(=O)CN1CC(=O)N(c2ccccc2)C1=S	FGF22 binding 43 (no result: C2C12 statin)
O=C(Nc1ccn([C@H]2CC[C@@H](CO)O2)c(=O)n1)c1ccccc1	none (no result: C2C12 statin, PglD inh)
C[C@@H]1CN([C@H](C)CO)S(=O)(=O)c2ccc(-c3cccc(F)c3)cc2O[C@H]1CN(C)C(=O)C1CC1	none
COc1ccc(OC)c(NS(=O)(=O)c2ccc(NC(C)=O)cc2)c1	none (no result: Xi reactivation, E-selectin induc, DENV2 CPE rescue, FGF22 binding)
C/C=C/C=C/C(=O)N1CC2(CC(c3cccc(NC(=O)/C=C/C)c3)=NO2)C[C@@H]1C(N)=O (some centres not stated)	DENV2 CPE rescue 29
C[C@@H]1CCCCO[C@@H](CN(C)C(=O)c2ccccc2)[C@H](C)CN([C@H](C)CO)C(=O)c2cc(NS(=O)(=O)c3cccs3)ccc2O1	none (no result: E-selectin induc)
